Assay outcomes from PubChem.
MrgX1 ag: agonists of human MrgX1 receptor, primary screen, HEK293 cells, Fluo-4 calcium flux. hit rate 0.44% among 310,000. Fluo-4 calcium fluorescence, agonist mode; stronger effect = higher value. B-score at 10 µM. Mas-related G-protein coupled receptor member X1 (Homo sapiens), Q96LB2. AID 588627, 2011;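 active = calcium response B-score plate-corrected fluorescence ratio at least 3 library SD, with starting fluorescence B-score inside 5 SD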
Target sequence (Q96LB2 whole entry, looked up): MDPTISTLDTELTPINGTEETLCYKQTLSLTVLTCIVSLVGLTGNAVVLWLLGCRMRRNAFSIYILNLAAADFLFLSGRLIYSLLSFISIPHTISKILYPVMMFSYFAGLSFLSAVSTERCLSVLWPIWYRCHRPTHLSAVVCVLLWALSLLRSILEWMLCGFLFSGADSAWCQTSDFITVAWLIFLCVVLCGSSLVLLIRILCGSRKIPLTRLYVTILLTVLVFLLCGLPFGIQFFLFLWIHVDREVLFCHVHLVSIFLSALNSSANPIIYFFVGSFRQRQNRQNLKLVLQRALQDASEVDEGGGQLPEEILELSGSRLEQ
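Test system: HEK293 cells stably expressing human MrgX1 receptor; amount: 15,000 cells per well; doses: compound delivered in addition one of three; times: overnight plating before 1 h dye loading; detection: Fluo-4 NW calcium-flux fluorescence, kinetic read; read-out basis: B-scored fluorescence response ratio; controls: positive and negative controls per plate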
MrgX1 antagonist: antagonists of human MrgX1 receptor, primary screen, HEK293 cells, Fluo-4 calcium flux; B-score at 10 µM; hit rate 1.3% among 310,000; BAM8-22 antagonism; stronger effect = lower value;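 active = calcium-response B-score plate-corrected more than 3 library SD below zero, starting fluorescence within 5 deviations, no agonist response on first addition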;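 also: peak minus trough fluorescence over baseline after final BAM8-22 challenge near maximal dose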
RGS4 inh: RGS4 inhibitors, primary screen, cell-based, HEK293 M3R inducible RGS4, calcium flux; hit rate 0.45% among 310,000; B-score at 10 µM; Fluo-4 calcium flux; stronger effect = higher value; triggered by carbachol at its EC20; Regulator of G-protein signaling 4 (Homo sapiens), P49798;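 active = B-score, a plate-corrected calcium signal, over three deviations above library mean, with baseline fluorescence within five deviations of library mean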;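 also: RGS4 expression induced by doxycycline in cells with stable M3 receptor; B-score is computed from the integrated fluorescence ratio over baseline after carbachol; higher B-score means a larger calcium signal and so more RGS4 inhibition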
Target sequence (P49798 whole entry, looked up): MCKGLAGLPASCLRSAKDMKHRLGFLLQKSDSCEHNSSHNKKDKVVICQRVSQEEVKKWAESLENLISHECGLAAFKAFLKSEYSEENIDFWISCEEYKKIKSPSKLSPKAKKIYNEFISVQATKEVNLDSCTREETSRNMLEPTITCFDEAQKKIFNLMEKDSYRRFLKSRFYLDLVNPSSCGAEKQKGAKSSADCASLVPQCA
RGS4 pot: RGS4 potentiators or activators, primary screen, cell-based, HEK293 M3R inducible RGS4, calcium flux. carbachol calcium flux Fluo4; stronger effect = lower value. B-score at 10 µM. hit rate 0.92% among 310,000. AID 463111, 2010;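 active = B-score of the integrated calcium signal more than 4 SD below the library mean, with starting fluorescence not abnormally high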;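 also: negative B-score means reduced calcium response which marks RGS4 activation or potentiation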
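Detection: kinetic calcium fluorescence imaging with Fluo4-AM dye, 2 µM / Material: HEK293 cells with stable M3R and inducible RGS4 / Schedule: recording 10 s baseline at 1 Hz, 100 s post-agonist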
MrgX1 allo act: positive allosteric modulators of MrgX1, primary screen, HEK293 cells, Fluo-4 calcium flux; Mas-related G-protein coupled receptor member X1 (Homo sapiens), Q96LB2; hit rate 0.63% among 310,000; FDSS; stronger effect = higher value; B-score at 10 µM;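 active = plate-corrected calcium response at least 3 library SD above typical, normal starting fluorescence, not activating the receptor alone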;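 also: compound read alongside a low EC10 to EC30 dose of BAM8-22 agonist; peak minus trough fluorescence over baseline measured at the second addition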
Starred values were filed as active, the others as inactive; i = inactive; nt = not tested or not shown. Sampled rows, rich in hits. Any-hit rate of the full collection: about 3.5%.

SMILES | MrgX1 ag | MrgX1 antagonist | RGS4 inh | RGS4 pot | MrgX1 allo act
COc1ccccc1CC(=O)N1CCN(C(=O)c2ccco2)CC1 | i | i | i | i | i
CCCC(=O)N1CCN(c2ccc(NC(=O)c3cccs3)cc2Cl)CC1 | i | i | i | i | i
Oc1ccc(Cl)cc1C1=NNC(c2cccs2)C1 (stereo not drawn) | i | -5.6* | i | i | i
Cc1c(C)c(C)c(CO/N=C/c2cccs2)c(C)c1C | i | i | i | i | 8.2*
COc1ccc(C(=O)CCN2CCN(c3ccc(OC)cc3)CC2)cc1 | i | i | i | i | i
O=S(=O)(/C(=C/c1ccc(C(F)(F)F)cc1)c1nc2ccccc2[nH]1)c1ccccc1 | i | i | 22* | i | i
O=[N+]([O-])c1ccc(S(=O)(=O)N2CCN(C3CCN(Cc4ccccc4)CC3)CC2)cc1 | i | i | i | -7.5* | i
Cn1c(=O)c2c(nc(CN3CCc4ccccc4C3)n2Cc2ccc(Cl)cc2)n(C)c1=O | i | i | i | i | i
N#Cc1cc2ccccc2nc1SCc1ccccn1 | i | i | i | i | i
Oc1ccc(Cl)cc1/C=C/c1ccc2cccc(O)c2n1 | nt | nt | i | i | nt
S=C(Nc1ccc(Br)cc1Cl)N1CCN(c2ccccn2)CC1 | i | i | i | i | i
COc1ccccc1NC(=S)NNC(=O)c1ccncc1 | 28* | i | i | i | i
COc1ccc(OCC(=O)N2CCN(C(=O)COc3ccc(Br)cc3)CC2)cc1 | i | -4.8* | i | i | i
COC(=O)c1sc(NC(=O)c2ccc(C)o2)nc1C | i | i | i | i | i
CCCc1cc2c(OC(=O)CC)c(-c3ccc(C(=O)OCC)o3)c(=O)oc2cc1OC | i | i | i | i | i
CC(C)NC(=O)c1sc(=S)n2c1[nH]c(=O)c1ccc(C(=O)NCCc3ccc(Cl)cc3)cc12 | i | -5.9* | i | -8.2* | i
Cc1nc(S/C(=C/c2ccc(-c3ccc(Cl)cc3)o2)C(=O)O)n[nH]1 | i | i | i | i | i
Cc1ccccc1Cn1ccc(NC(=O)c2cnn3c(C(F)(F)F)cc(-c4ccco4)nc23)n1 | i | i | i | -7.5* | i
O=c1c(-c2n[nH]c(=S)n2-c2ccccc2)cccn1Cc1cccc(Cl)c1 | i | i | i | i | i
CC(C)NC(=O)c1ccccc1NC(=O)/C=C/c1cccc([N+](=O)[O-])c1 | i | -4.5* | i | i | i
Cc1cccc(NC2=C(NCCO)C(=O)c3ccccc3C2=O)c1 | i | -5.5* | i | i | i
Cc1c(C=O)c2cc(OCc3ccccc3)ccc2n1C | i | i | i | i | i
CCc1ccc(N(CC(=O)NCC2CCCO2)C(=O)CCC(=O)Nc2nccs2)cc1 (stereo not drawn) | i | i | i | i | i
O=C(CCc1nc2sc3c(c2c(=O)[nH]1)CCCC3)N1CCN(c2ccccc2)CC1 | i | -7.2* | i | i | i
O=C(N/N=C/C=C/c1ccccc1)C(O)c1ccccc1 (stereo not drawn) | i | -5.9* | i | i | i
SMILES | MrgX1 ag | MrgX1 antagonist | RGS4 inh | RGS4 pot | MrgX1 allo act
CCOC(=O)N1CCN(C(=O)CNC2CCCCCCC2)CC1 | i | i | i | i | i
O=C(CN1C(=O)C(=O)c2ccccc21)c1ccccc1 | i | i | i | i | i
CCN(CC)c1ccc(-c2nn3c(-c4n[nH]c5c4CCC5)nnc3s2)cc1 | i | -12* | i | -7.2* | i
CSc1sccc1/C=C(/C#N)C(=O)c1ccco1 | 37* | i | i | i | i
COc1ccc(/C=C/C(=O)NCC2COc3ccccc3O2)cc1OC (stereo not drawn) | i | -7.1* | i | i | i
Cc1cccc(C)c1NS(=O)(=O)c1cc2c3c(c1)CC(=O)N3CCC2 | i | i | i | i | i
Cc1cccc(-c2cc(C(=O)Nc3c(C)n(C)n(-c4ccccc4)c3=O)c3ccccc3n2)c1 | i | i | i | -8.5* | 6.6*
COc1ccc(C2=[N+](C)CCn3cccc32)c(OC)c1 | i | i | i | i | i
CCO[C@@H]1OC(C(=O)N2CCN(Cc3ccc4c(c3)OCO4)CC2)=C[C@H](c2coc3ccccc3c2=O)[C@H]1CCCO | i | -5.1* | i | i | i
COC(=O)Cc1cc(=O)n2c(nc3ccccc32)[nH]1 | i | i | i | i | i
Cc1ccccc1N1C(=O)C2C3C=CC(C2C1=O)N(C)C3=O (stereo not drawn) | i | i | i | i | i
COc1ccc(Cc2nnc(SC(C)C(=O)Nc3ccc(F)cc3Cl)o2)cc1 (stereo not drawn) | i | i | i | i | i
Cc1ccc(C)n1-c1ccc(C(=O)N/N=C/c2ccncc2)cc1 | i | i | i | i | 10*
O=C(O)c1ccc(CNC(=O)c2ccccc2NC(=O)c2ccc([N+](=O)[O-])cc2)cc1 | i | -4.9* | i | i | i
O=C(Cc1ccc(Cl)cc1)NCC(=O)N1CCCCCC1 | i | i | i | i | i
Cn1cc(/C=C(\C(=O)O)C(C(=O)O)=C2CCCCC2)c2ccccc21 | i | -4.8* | i | i | i
CC(=O)c1sc(NC(=O)c2ccccc2)nc1-c1ccccc1 | i | i | i | i | i
Cc1ccc(Cn2nc(C)c(NC(=O)CCCn3nc(C)c([N+](=O)[O-])c3C)c2C)cc1 | i | i | i | i | i
COc1ccc(OC)c(C2C(C(=O)c3ccc(C)o3)=C(O)C(=O)N2c2cc(C)on2)c1 (stereo not drawn) | i | i | i | i | i
CCOC(=O)c1nn(-c2ccccc2)c2nc(-c3ccc(OC)cc3)c(C#N)c(=O)n12 | i | -4.9* | i | i | i
O=[N+]([O-])c1ccc(N/N=C/c2sc(N3CCOCC3)nc2-c2ccccc2)c(S(=O)(=O)Nc2ccc(Cl)cc2)c1 | nt | nt | i | -7.5* | nt
Cc1cccc(CN2C(=O)CCSc3ccc(Cl)cc32)c1 | i | i | i | i | i
Cc1nc2ccccn2c1/C(O)=C1\C(=O)C(=O)N(CCCN(C)C)C1c1ccc(F)cc1 (stereo not drawn) | i | -4.8* | nt | nt | i
CCC(Cc1ccccc1)NC(=O)c1cc(S(=O)(=O)N2CCCCC2)c[nH]1 (stereo not drawn) | i | i | i | i | i
Cc1ncc(CO)c(/C=N/NC(=O)c2ccc(Br)cc2)c1O | i | i | 8.4* | i | i
CCOCCc1nnc(NC(=O)CCS(=O)(=O)c2ccccc2)s1 | i | i | i | i | i
